ChEMBL document CHEMBL3044785, “Isolation and identification of antifungal and antialgal alkaloids from Haplophyllum sieversii” (J Agric Food Chem, 2005)
Calls of active or inactive are those of the source. The calls are words filed in the database; no cut-off is given here.

Tests used:
Planktothrix agardhii [1] = assay: Antialgal activity against Planktothrix agardhii assessed as lowest observed effect concentration measured for 4 days; format: functional
How it was run: (§1)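 Cyanobacteria (O. perornata, O. agardhii, Pseudanabaena LW397) and the green alga S. capricornutum were each maintained in continuous steady-state culture. Compound in dichloromethane was dried in quartz 96-well plates, then 200 µL culture was added. Final concentrations were 0.1, 1.0, 10.0 and 100.0 µM, in triplicate, and experiments were repeated. Plates were held at 29 °C under continuous light, and A650 was read every 24 h for 4 days. LOEC, LCIC and 96-h IC50 were taken from mean absorbance graphs.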

Planktothrix agardhii [2] = assay: Antialgal activity against Planktothrix agardhii assessed as lowest complete inhibition concentration measured for 4 days; format: functional; how it was run: as §1
Fusarium oxysporum = assay: Antifungal activity against Fusarium oxysporum assessed as growth inhibition at 50 to 150 uM measured up to 72 hr by 96-well microtiter assay; format: functional, organism-based
How it was run: (§2)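 Filamentous-fungus broth microdilution in 96 wells, adapted from NCCLS M27A, with benomyl, azoxystrobin and captan as standards. Conidia came from 7–10-day PDA cultures, were filtered and set to 1.0 × 10^6 conidia/mL by A625 standard curve. Compounds were tested at 50.0, 100.0 and 150.0 µM. Growth was read as A620 at 0, 24, 48 and 72 h, plus 120 h for Phomopsis species. Percent inhibition was pooled from two experiments.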

Pseudanabaena sp. [3] = assay: Antialgal activity against Pseudanabaena sp. LW397 assessed as lowest complete inhibition concentration measured for 4 days; format: functional; how it was run: as §1
Phomopsis obscurans [4] = assay: Antifungal activity against Phomopsis obscurans assessed as growth inhibition at 50 uM measured at 120 hr by 96-well microtiter assay; format: functional; settings: Paraphomopsis obscurans; how it was run: as §2
[5] = system: Colletotrichum gloeosporioides; assay: Antifungal activity against Colletotrichum gloeosporioides assessed as growth inhibition at 50 to 150 uM measured up to 72 hr by 96-well microtiter assay; format: functional, organism-based; how it was run: as §2
Colletotrichum acutatum = assay: Antifungal activity against Colletotrichum acutatum assessed as growth inhibition at 50 to 150 uM measured up to 72 hr by 96-well microtiter assay; format: functional, organism-based; how it was run: as §2
Pseudanabaena sp. [6] = assay: Antialgal activity against Pseudanabaena sp. LW397 assessed as lowest observed effect concentration measured for 4 days; format: functional; how it was run: as §1
Phomopsis obscurans [7] = assay: Antifungal activity against Phomopsis obscurans assessed as growth inhibition at 50 to 150 uM measured up to 120 hr by 96-well microtiter assay; format: functional, organism-based; settings: Paraphomopsis obscurans; how it was run: as §2
[8] = system: Selenastrum capricornutum; assay: Antialgal activity against Selenastrum capricornutum assessed as lowest observed effect concentration measured for 4 days; format: functional; how it was run: as §1
[9] = system: Selenastrum capricornutum; assay: Antialgal activity against Selenastrum capricornutum assessed as lowest complete inhibition concentration measured for 4 days; format: functional; how it was run: as §1
Planktothrix perornata [10] = assay: Antialgal activity against Oscillatoria perornata assessed as lowest observed effect concentration measured for 4 days; format: functional; how it was run: as §1
Colletotrichum fragariae = assay: Antifungal activity against Colletotrichum fragariae assessed as growth inhibition at 50 to 150 uM measured up to 72 hr by 96-well microtiter assay; format: functional, organism-based; how it was run: as §2
Diaporthe ampelina = assay: Antifungal activity against Diaporthe ampelina assessed as growth inhibition at 50 to 150 uM measured up to 120 hr by 96-well microtiter assay; format: functional, organism-based; how it was run: as §2
Phomopsis obscurans [11] = assay: Antifungal activity against Phomopsis obscurans assessed as growth inhibition at 50 uM measured at 120 hr by 96-well microtiter assay; settings: Paraphomopsis obscurans
Planktothrix perornata [12] = assay: Antialgal activity against Oscillatoria perornata assessed as lowest complete inhibition concentration measured for 4 daysos; format: functional; how it was run: as §1
Pseudanabaena sp. [13] = assay: Antialgal activity against Pseudanabaena sp. LW397 assessed as inhibition measured for 96 hr; format: functional, organism-based; settings: LW397, 96 h; how it was run: as §1
[14] = system: Selenastrum capricornutum; assay: Antialgal activity against Selenastrum capricornutum assessed as inhibition measured for 96 hr; format: functional, organism-based; how it was run: as §1
Planktothrix perornata [15] = assay: Antialgal activity against Oscillatoria perornata assessed as inhibition measured for 96 hr; format: functional, organism-based; how it was run: as §1
Botrytis cinerea = assay: Antifungal activity against Botryotinia fuckeliana assessed as growth inhibition at 50 to 150 uM measured up to 72 hr by 96-well microtiter assay; format: functional, organism-based; how it was run: as §2
[16] = system: Colletotrichum gloeosporioides; assay: Antifungal activity against Colletotrichum gloeosporioides assessed as growth inhibition at 150 µM measured at 48 hr by 96-well microtiter assay
[17] = system: Colletotrichum gloeosporioides; assay: Antifungal activity against Colletotrichum gloeosporioides assessed as growth inhibition at 150 µM measured at 72 hr by 96-well microtiter assay

Compound	Activity (Planktothrix agardhii [1])	Activity (Planktothrix agardhii [2])	growth inhibition (GI) (Fusarium oxysporum)	Activity (Pseudanabaena sp. [3])	inhibition at 50 µM (Phomopsis obscurans [4])	growth inhibition (GI) [5]	growth inhibition (GI) (Colletotrichum acutatum)	Activity (Pseudanabaena sp. [6])	growth inhibition (GI) (Phomopsis obscurans [7])	Activity [8]	Activity [9]	Activity (Planktothrix perornata [10])	growth inhibition (GI) (Colletotrichum fragariae)	growth inhibition (GI) (Diaporthe ampelina)	inhibition at 50 µM (Phomopsis obscurans [11])	Activity (Planktothrix perornata [12])	IC50 [14]	IC50 (Planktothrix perornata [15])	further results
COc1ccc([C@H]2OC[C@H]3[C@@H]2CO[C@@H]3c2ccc(OC)c(OC)c2)cc1OC [(+)-EUDESMIN]	>100 µM	>100 µM	Active	100 µM	> 80%	Active	Active	100 µM	Active	100 µM	>100 µM	10 µM	Active	Active	> 80%	>100 µM			
COc1ccc2[nH]c(=O)c3c(c2c1)OC(C)(C)C=C3 [HAPLAMINE]	>100 µM	>100 µM	Active	100 µM	> 80%	Active	Active	1 µM	Active	10 µM	100 µM	1 µM	Active	Active	> 80%	10 µM	15.9 µM	1.8 µM	IC50 (Pseudanabaena sp. [13]): 2 µM; growth inhibition (GI) (Botrytis cinerea): Active
COc1c2ccoc2nc2c(OC)c(OCC3OC3(C)C)ccc12 (centres undefined) [ANHYDROEVOXINE]			Active		> 80%	Active	Active		Active				Active	Active	> 80%				
CC1(C)C=Cc2c(O)nc3ccccc3c2O1 [FLINDERSINE]	>100 µM	>100 µM	Active	>100 µM	> 80%	Active	Active	>100 µM	Active	10 µM	100 µM	10 µM	Active	Active	> 80%	100 µM	17.8 µM	15.9 µM	inhibition (INH) [16]: >65%; inhibition (INH) [17]: <40%
